In ChEMBL document CHEMBL4689842, “EUbOPEN Chemogenomics Library wave 1” (2021):
“And” between values parts separate entries of the source, which are not always exact repeats. Identical values can stand only once.

Tested on: U2OS
Experiment: Multiplex assay against U2OS
Format: toxicity, cell-based
Settings: human
Outline: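 At seeding, live cells were stained with Hoechst33342, BioTracker Green Microtubule Cytoskeleton Dye, MitoTracker Red and Annexin V Alexa Fluor 680. After compound addition they were imaged on a CQ1 microscope at 37°C and 5% CO2, and CellPathfinder machine-learning gating sorted them into Hoechst high-intensity objects or normal cells, with normal cells further split into healthy, pyknosed or fragmented nuclei and pyknosed cells into mitotic or apoptotic. Tubulin, mitochondrial-mass and membrane-permeability phenotypes are given as per cents of cells with healthy nuclei.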

[1] = 12 h, 1 µM, compound concentration 1 uM, replicate 1
[2] = 12 h, 1 µM, compound concentration 1 uM, replicate 2
[3] = 12 h, 10 µM, compound concentration 10 uM, replicate 1
[4] = 12 h, 10 µM, compound concentration 10 uM, replicate 2
[5] = 24 h, 1 µM, compound concentration 1 uM, replicate 1
[6] = 24 h, 1 µM, compound concentration 1 uM, replicate 2
[7] = 24 h, 10 µM, compound concentration 10 uM, replicate 1
[8] = 24 h, 10 µM, compound concentration 10 uM, replicate 2
[9] = 48 h, 1 µM, compound concentration 1 uM, replicate 1
[10] = 48 h, 1 µM, compound concentration 1 uM, replicate 2
[11] = 48 h, 10 µM, compound concentration 10 uM, replicate 1
[12] = 48 h, 10 µM, compound concentration 10 uM, replicate 2

## C=CC(=O)Nc1cccc(C(=O)Nc2ccc(Nc3cc(-c4[nH]c(SC)nc4C)ccn3)cc2)c1
[1]
  Population Apoptotic (%): 52%
  Population Fragmented Nuclei (%): 9%
  Population Healthy Nuclei (%): 78%
  Population Hoechst High Intensity Objects (%): 8%
  Population Membrane Permeable-Phenotype (%): 4%
  Population Mitochondria Different-Phenotype (%): 8%
  Population Mitotic Cells (%): 47%
  Population Normal (%): 91%
  Population Pyknosed Nuclei (%): 12%
  Population Tubulin-Different-Phenotype (%): 11%
  Total Cell Count: 259
[2]
  Population Apoptotic (%): 0%
  Population Fragmented Nuclei (%): 2%
  Population Healthy Nuclei (%): 94%
  Population Hoechst High Intensity Objects (%): 14%
  Population Membrane Permeable-Phenotype (%): 0%
  Population Mitochondria Different-Phenotype (%): 7%
  Population Mitotic Cells (%): 100%
  Population Normal (%): 85%
  Population Pyknosed Nuclei (%): 2%
  Population Tubulin-Different-Phenotype (%): 23%
  Total Cell Count: 112
[3]
  Population Fragmented Nuclei (%): 7%
  Population Healthy Nuclei (%): 77%
  Population Hoechst High Intensity Objects (%): 6%
  Population Membrane Permeable-Phenotype (%): 3%
  Population Mitochondria Different-Phenotype (%): 8%
  Population Mitotic Cells (%): 59%
  Population Normal (%): 93%
  Population Pyknosed Nuclei (%): 14%
  Population Tubulin-Different-Phenotype (%): 9%
  Total Cell Count: 171
[4]
  Population Apoptotic (%): 40%
  Population Fragmented Nuclei (%): 6%
  Population Healthy Nuclei (%): 83%
  Population Hoechst High Intensity Objects (%): 18%
  Population Membrane Permeable-Phenotype (%): 7%
  Population Mitochondria Different-Phenotype (%): 12%
  Population Mitotic Cells (%): 60%
  Population Normal (%): 81%
  Population Pyknosed Nuclei (%): 10%
  Population Tubulin-Different-Phenotype (%): 12%
  Total Cell Count: 78
[5]
  Population Apoptotic (%): 40%
  Population Fragmented Nuclei (%): 13%
  Population Healthy Nuclei (%): 76%
  Population Hoechst High Intensity Objects (%): 4%
  Population Membrane Permeable-Phenotype (%): 5%
  Population Mitochondria Different-Phenotype (%): 5%
  Population Mitotic Cells (%): 60%
  Population Normal (%): 95%
  Population Pyknosed Nuclei (%): 10%
  Population Tubulin-Different-Phenotype (%): 18%
  Total Cell Count: 278
[6]
  Population Apoptotic (%): 37%
  Population Fragmented Nuclei (%): 3%
  Population Healthy Nuclei (%): 87%
  Population Membrane Permeable-Phenotype (%): 2%
  Population Mitochondria Different-Phenotype (%): 10%
  Population Mitotic Cells (%): 62%
  Population Pyknosed Nuclei (%): 8%
  Population Tubulin-Different-Phenotype (%): 25%
  Total Cell Count: 122
[7]
  Population Apoptotic (%): 52%
  Population Fragmented Nuclei (%): 7%
  Population Healthy Nuclei (%): 83%
  Population Hoechst High Intensity Objects (%): 5%
  Population Membrane Permeable-Phenotype (%): 5%
  Population Mitochondria Different-Phenotype (%): 6%
  Population Mitotic Cells (%): 47%
  Population Normal (%): 94%
  Population Pyknosed Nuclei (%): 8%
  Population Tubulin-Different-Phenotype (%): 6%
  Total Cell Count: 208
[8]
  Population Apoptotic (%): 40%
  Population Fragmented Nuclei (%): 5%
  Population Healthy Nuclei (%): 85%
  Population Hoechst High Intensity Objects (%): 11%
  Population Membrane Permeable-Phenotype (%): 8%
  Population Mitochondria Different-Phenotype (%): 14%
  Population Mitotic Cells (%): 60%
  Population Normal (%): 88%
  Population Pyknosed Nuclei (%): 9%
  Population Tubulin-Different-Phenotype (%): 12%
  Total Cell Count: 95
[9]
  Population Apoptotic (%): 37%
  Population Fragmented Nuclei (%): 5%
  Population Healthy Nuclei (%): 86%
  Population Hoechst High Intensity Objects (%): 3%
  Population Membrane Permeable-Phenotype (%): 4%
  Population Mitochondria Different-Phenotype (%): 10%
  Population Mitotic Cells (%): 62%
  Population Normal (%): 96%
  Population Pyknosed Nuclei (%): 7%
  Population Tubulin-Different-Phenotype (%): 17%
  Total Cell Count: 291
[10]
  Population Apoptotic (%): 18%
  Population Fragmented Nuclei (%): 6%
  Population Healthy Nuclei (%): 85%
  Population Hoechst High Intensity Objects (%): 4%
  Population Membrane Permeable-Phenotype (%): 6%
  Population Mitochondria Different-Phenotype (%): 13%
  Population Mitotic Cells (%): 81%
  Population Normal (%): 95%
  Population Pyknosed Nuclei (%): 8%
  Population Tubulin-Different-Phenotype (%): 28%
  Total Cell Count: 117
[11]
  Population Apoptotic (%): 31%
  Population Fragmented Nuclei (%): 7%
  Population Healthy Nuclei (%): 84%
  Population Hoechst High Intensity Objects (%): 3%
  Population Membrane Permeable-Phenotype (%): 2%
  Population Mitochondria Different-Phenotype (%): 9%
  Population Mitotic Cells (%): 68%
  Population Normal (%): 96%
  Population Pyknosed Nuclei (%): 8%
  Total Cell Count: 316
[12]
  Population Apoptotic (%): 11%
  Population Fragmented Nuclei (%): 9%
  Population Healthy Nuclei (%): 80%
  Population Hoechst High Intensity Objects (%): 9%
  Population Membrane Permeable-Phenotype (%): 4%
  Population Mitochondria Different-Phenotype (%): 17%
  Population Mitotic Cells (%): 88%
  Population Normal (%): 90%
  Population Pyknosed Nuclei (%): 10%
  Population Tubulin-Different-Phenotype (%): 10%
  Total Cell Count: 133

## CNCc1ccccc1-c1csc([C@H](C)Nc2nc(C)nc3cc(OC)c(OC)cc23)c1 [BAY-294]
[3]
  Population Apoptotic (%): 76% and 59%
  Population Hoechst High Intensity Objects (%): 7% and 6% and 3%
  Population Membrane Permeable-Phenotype (%): 100% and 75% and 50%
  Population Mitochondria Different-Phenotype (%): 100% and 90% and 41%
  Population Mitotic Cells (%): 23% and 40%
  Population Normal (%): 92% and 93% and 96%
  Population Tubulin-Different-Phenotype (%): 100% and 97%
[4]
  Population Apoptotic (%): 54% and 57% and 68%
  Population Healthy Nuclei (%): 38% and 23% and 66%
  Population Membrane Permeable-Phenotype (%): 88% and 86% and 54%
  Population Mitochondria Different-Phenotype (%): 96% and 93% and 66%
  Population Mitotic Cells (%): 45% and 42% and 31%
  Population Normal (%): 88% and 44%
[7]
  Population Apoptotic (%): 90% and 93% and 54%
  Population Membrane Permeable-Phenotype (%): 100% and 54%
  Population Mitochondria Different-Phenotype (%): 100% and 75%
  Population Normal (%): 94% and 86% and 96%
  Population Pyknosed Nuclei (%): 57% and 70%
  Population Tubulin-Different-Phenotype (%): 100%
[8]
  Population Apoptotic (%): 92% and 52% and 78%
  Population Fragmented Nuclei (%): 30% and 52%
  Population Membrane Permeable-Phenotype (%): 66% and 85%
  Population Mitochondria Different-Phenotype (%): 76% and 92%
  Population Normal (%): 82% and 92% and 45%
  Population Pyknosed Nuclei (%): 55% and 31% and 27%
  Population Tubulin-Different-Phenotype (%): 98% and 85%
[11]
  Population Apoptotic (%): 98%
  Population Fragmented Nuclei (%): 36%
  Population Healthy Nuclei (%): 1%
  Population Hoechst High Intensity Objects (%): 13%
  Population Membrane Permeable-Phenotype (%): 100%
  Population Mitochondria Different-Phenotype (%): 100%
  Population Mitotic Cells (%): 1%
  Population Normal (%): 86%
  Population Pyknosed Nuclei (%): 62%
  Population Tubulin-Different-Phenotype (%): 100%
[12]
  Population Apoptotic (%): 70%
  Population Fragmented Nuclei (%): 44%
  Population Healthy Nuclei (%): 18%
  Population Hoechst High Intensity Objects (%): 61%
  Population Mitotic Cells (%): 30%
  Population Normal (%): 38%
  Population Pyknosed Nuclei (%): 37%
